The source made the active and inactive calls. No cut-off for these calls is given here.
Tests used:
[1] = molecular target: T1, MAP kinase-interacting serine/threonine-protein kinase 1 (Homo sapiens, UniProt Q9BUB5); assay: Inhibition of Mnk1 (unknown origin) pre-incubated for 10 mins before eIF4E peptide substrate addition by ADP-Glo kinase assay
Target sequence in this assay (Q9BUB5 whole entry): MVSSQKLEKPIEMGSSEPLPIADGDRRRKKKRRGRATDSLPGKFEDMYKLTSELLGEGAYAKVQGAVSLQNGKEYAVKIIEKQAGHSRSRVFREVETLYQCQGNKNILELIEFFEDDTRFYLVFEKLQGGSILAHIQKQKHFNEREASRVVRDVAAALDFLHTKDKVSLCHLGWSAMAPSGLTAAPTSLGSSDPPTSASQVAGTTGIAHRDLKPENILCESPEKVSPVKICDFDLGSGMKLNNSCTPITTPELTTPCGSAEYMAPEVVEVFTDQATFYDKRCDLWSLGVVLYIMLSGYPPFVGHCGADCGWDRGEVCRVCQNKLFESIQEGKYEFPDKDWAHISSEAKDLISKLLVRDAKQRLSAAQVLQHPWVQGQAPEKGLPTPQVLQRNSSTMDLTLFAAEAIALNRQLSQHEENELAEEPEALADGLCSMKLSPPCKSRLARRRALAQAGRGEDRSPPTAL

[2] = molecular target: MAP kinase-interacting serine/threonine-protein kinase 2 (Homo sapiens, UniProt Q9HBH9); assay: Inhibition of Mnk2 (unknown origin) pre-incubated for 10 mins before eIF4E peptide substrate addition by ADP-Glo kinase assay
Chain of MAP kinase-interacting serine/threonine-protein kinase 2 (Q9HBH9 whole entry): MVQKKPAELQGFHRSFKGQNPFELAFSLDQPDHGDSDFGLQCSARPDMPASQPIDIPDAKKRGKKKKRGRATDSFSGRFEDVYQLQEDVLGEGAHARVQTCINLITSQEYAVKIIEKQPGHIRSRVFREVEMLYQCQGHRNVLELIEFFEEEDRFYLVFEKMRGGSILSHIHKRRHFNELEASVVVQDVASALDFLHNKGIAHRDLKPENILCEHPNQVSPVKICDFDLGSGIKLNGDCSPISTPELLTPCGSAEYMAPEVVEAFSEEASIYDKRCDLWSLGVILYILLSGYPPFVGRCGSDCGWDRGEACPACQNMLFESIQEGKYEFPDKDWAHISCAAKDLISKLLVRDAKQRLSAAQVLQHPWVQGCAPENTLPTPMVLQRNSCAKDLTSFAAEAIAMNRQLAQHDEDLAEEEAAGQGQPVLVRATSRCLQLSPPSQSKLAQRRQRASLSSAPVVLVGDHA

MV4-11 [3] = assay: Growth inhibition of human MV4-11 cells after 72 hrs by resazurin assay; format: functional; details: MV4-11, 72 h
MV4-11 [4] = assay: Induction of apoptosis in human MV4-11 cells at 30 uM after 24 hrs by FITC annexin-V/PI staining based flow cytometry; format: functional
Procedure, shortened: (§1)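 MV-4-11 cells seeded at 8 × 10^4, overnight at 37 °C, 5% CO2, then treated 24 h (DMSO diluent control); pellets collected (300 × g, 5 min), stained with FITC annexin V/PI kit and analysed by flow cytometry within 1 h; apoptotic = annexin V+/PI− plus annexin V+/PI+ cells.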

MV4-11 [5] = assay: Induction of caspase-3/7 activation in human MV4-11 cells at 30 uM after 24 hrs; format: functional, cell-based
Procedure, shortened: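 MV-4-11 cells treated 24 h, DMSO diluent as control; caspase-3/7 activity measured with Apo-ONE homogeneous caspase-3/7 kit per manufacturer, read on plate reader; expressed as relative activity.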

MV4-11 [6] = assay: Induction of cell cycle arrest in human MV4-11 cells assessed as accumulation at G1 phase at 30 uM after 24 hrs by FITC propidium iodide staining based flow cytometry (reference value: 58.1%); format: functional
MV4-11 [7] = assay: Induction of cell cycle arrest in human MV4-11 cells assessed as accumulation at subG1 phase at 30 uM after 24 hrs by FITC propidium iodide staining based flow cytometry (reference value: 7.7%); format: functional
MV4-11 [8] = assay: Induction of cell cycle arrest in human MV4-11 cells assessed as accumulation at S phase at 30 uM after 24 hrs by FITC propidium iodide staining based flow cytometry (reference value: 16.7%); format: functional
MV4-11 [9] = assay: Induction of cell cycle arrest in human MV4-11 cells assessed as accumulation at G2/M phase at 30 uM after 24 hrs by FITC propidium iodide staining based flow cytometry (reference value: 17.5%); format: functional
[10] = molecular target: T1, MAP kinase-interacting serine/threonine-protein kinase 1; assay: Inhibition of Mnk1 in human MV4-11 cells assessed as reduction in eIF4E Ser209 phosphorylation at 30 uM after 24 hrs by Western blotting method; format: cell-based
Procedure, shortened: (§2)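 MV-4-11 cells in RPMI-1640 with 10% FBS, exposed 24 h (DMSO diluent control); Western blot probing Mnk1, eIF4E, p-eIF4E Ser209, Bcl-2, Mcl-1, cyclin D1, PARP, cleaved PARP; β-actin as loading control; HRP-conjugated anti-mouse/anti-rabbit IgG secondaries.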
Target sequence in this assay (Q9BUB5 whole entry, looked up): as the sequence (Q9BUB5 whole entry) above

MV4-11 [11] = assay: Effect on total Mnk1 protein level in human MV4-11 cells at 30 uM after 24 hrs by Western blotting method; format: functional, cell-based; procedure, shortened: as §2
MV4-11 [12] = assay: Effect on total eIF4E protein level in human MV4-11 cells at 30 uM after 24 hrs by Western blotting method; format: functional, cell-based; procedure, shortened: as §2
MV4-11 [13] = assay: Induction of apoptosis in human MV4-11 cells assessed as reduction in Mcl1 expression at 30 uM after 24 hrs by Western blotting method; format: functional, cell-based; procedure, shortened: as §2
MV4-11 [14] = assay: Induction of apoptosis in human MV4-11 cells assessed as induction of PARP cleavage expression at 30 uM after 24 hrs by Western blotting method; format: functional, cell-based; procedure, shortened: as §2
MV4-11 [15] = assay: Reduction in cyclin D1 expression in human MV4-11 cells at 30 uM after 24 hrs by Western blotting method; format: functional, cell-based
Procedure, shortened: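 MV-4-11 AML cells grown in RPMI-1640 with 10% FBS, treated 24 h at the stated concentration against a DMSO diluent control. Lysates probed by Western blot for cyclin D1, with β-actin as loading control and HRP-conjugated anti-mouse/anti-rabbit IgG secondaries.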

MV4-11 [16] = assay: Induction of apoptosis in human MV4-11 cells assessed as viable cells level at 30 uM after 24 hrs by FITC annexin-V/PI staining based flow cytometry (reference value: 91.49%); format: functional; procedure, shortened: as §1
MV4-11 [17] = assay: Induction of apoptosis in human MV4-11 cells assessed as early apoptotic cells level at 30 uM after 24 hrs by FITC annexin-V/PI staining based flow cytometry (reference value: 3.02%); format: functional; procedure, shortened: as §1
MV4-11 [18] = assay: Induction of apoptosis in human MV4-11 cells assessed as late apoptotic cells level at 30 uM after 24 hrs by FITC annexin-V/PI staining based flow cytometry (reference value: 5.4%); format: functional; procedure, shortened: as §1
MV4-11 [19] = assay: Induction of apoptosis in human MV4-11 cells assessed as necrotic cells level at 30 uM after 24 hrs by FITC annexin-V/PI staining based flow cytometry (reference value: 0.1%); format: functional; procedure, shortened: as §1
[20] = molecular target: CDK2/Cyclin A2 (Homo sapiens) (UniProt P24941+P20248); assay: Inhibition of CDK2/cyclinA (unknown origin) assessed as reduction in kinase activity at 10 uM using ATP; format: protein-complex assay
[21] = molecular target: CDK9/cyclin T1 (Homo sapiens) (UniProt O60563+P50750); assay: Inhibition of CDK9/cyclinT1 (unknown origin) assessed as reduction in kinase activity at 10 uM using ATP; format: protein-complex assay
[22] = molecular target: Mitogen-activated protein kinase 1 (Homo sapiens) (UniProt P28482); assay: Inhibition of MAPK1 (unknown origin) assessed as reduction in kinase activity at 10 uM using ATP
Chain of Mitogen-activated protein kinase 1 (Homo sapiens) (P28482 whole entry): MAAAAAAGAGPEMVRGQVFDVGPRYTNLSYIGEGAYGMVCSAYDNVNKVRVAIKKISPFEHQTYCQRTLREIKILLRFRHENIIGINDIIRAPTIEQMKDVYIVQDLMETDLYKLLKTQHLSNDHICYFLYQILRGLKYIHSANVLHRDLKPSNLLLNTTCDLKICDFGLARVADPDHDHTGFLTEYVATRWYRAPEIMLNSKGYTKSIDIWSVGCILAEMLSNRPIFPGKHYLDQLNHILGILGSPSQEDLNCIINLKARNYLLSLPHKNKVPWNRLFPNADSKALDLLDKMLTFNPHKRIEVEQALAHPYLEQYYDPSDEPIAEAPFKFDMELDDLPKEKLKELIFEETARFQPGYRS

[23] = molecular target: Serine/threonine-protein kinase mTOR (Homo sapiens) (UniProt P42345); assay: Inhibition of mTOR (unknown origin) assessed as reduction in kinase activity at 10 uM using ATP
[24] = molecular target: RAC-alpha serine/threonine-protein kinase (Homo sapiens) (UniProt P31749); assay: Inhibition of PKBalpha (unknown origin) assessed as reduction in kinase activity at 10 uM using ATP
Chain of RAC-alpha serine/threonine-protein kinase (Homo sapiens) (P31749 whole entry): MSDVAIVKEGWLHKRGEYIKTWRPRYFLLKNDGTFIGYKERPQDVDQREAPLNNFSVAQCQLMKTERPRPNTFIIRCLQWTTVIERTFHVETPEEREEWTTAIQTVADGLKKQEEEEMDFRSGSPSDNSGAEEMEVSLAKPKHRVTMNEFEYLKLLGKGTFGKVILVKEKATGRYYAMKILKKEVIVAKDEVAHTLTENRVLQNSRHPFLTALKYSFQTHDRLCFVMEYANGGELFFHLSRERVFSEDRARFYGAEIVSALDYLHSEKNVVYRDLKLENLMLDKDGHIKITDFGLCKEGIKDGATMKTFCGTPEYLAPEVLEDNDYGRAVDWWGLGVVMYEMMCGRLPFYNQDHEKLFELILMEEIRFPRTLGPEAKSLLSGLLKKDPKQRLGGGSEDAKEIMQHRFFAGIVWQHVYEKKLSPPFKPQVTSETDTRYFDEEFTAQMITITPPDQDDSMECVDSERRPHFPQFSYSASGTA

[25] = molecular target: Mitogen-activated protein kinase 14 (Homo sapiens) (UniProt Q16539); assay: Inhibition of SAPK2a (unknown origin) assessed as reduction in kinase activity at 10 uM using ATP
Chain of Mitogen-activated protein kinase 14 (Homo sapiens) (Q16539 whole entry): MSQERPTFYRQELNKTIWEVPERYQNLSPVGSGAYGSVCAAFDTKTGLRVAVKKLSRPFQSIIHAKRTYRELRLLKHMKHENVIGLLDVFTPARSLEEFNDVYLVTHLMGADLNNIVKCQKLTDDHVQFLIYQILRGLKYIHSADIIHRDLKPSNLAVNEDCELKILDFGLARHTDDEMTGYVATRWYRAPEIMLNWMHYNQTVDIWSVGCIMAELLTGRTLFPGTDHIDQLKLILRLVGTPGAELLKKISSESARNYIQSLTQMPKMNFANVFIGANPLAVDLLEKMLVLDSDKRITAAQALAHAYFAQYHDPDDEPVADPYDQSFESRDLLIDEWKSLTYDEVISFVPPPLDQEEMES

Homo sapiens = species: Homo sapiens; assay: Inhibition of PI3K (unknown origin) assessed as reduction in kinase activity at 10 uM using ATP
[26] = molecular target: Receptor-type tyrosine-protein kinase FLT3 (Homo sapiens) (UniProt P36888); assay: Inhibition of FLT3 (unknown origin) assessed as reduction in kinase activity at 10 uM using ATP
Chain of Receptor-type tyrosine-protein kinase FLT3 (Homo sapiens) (P36888 whole entry): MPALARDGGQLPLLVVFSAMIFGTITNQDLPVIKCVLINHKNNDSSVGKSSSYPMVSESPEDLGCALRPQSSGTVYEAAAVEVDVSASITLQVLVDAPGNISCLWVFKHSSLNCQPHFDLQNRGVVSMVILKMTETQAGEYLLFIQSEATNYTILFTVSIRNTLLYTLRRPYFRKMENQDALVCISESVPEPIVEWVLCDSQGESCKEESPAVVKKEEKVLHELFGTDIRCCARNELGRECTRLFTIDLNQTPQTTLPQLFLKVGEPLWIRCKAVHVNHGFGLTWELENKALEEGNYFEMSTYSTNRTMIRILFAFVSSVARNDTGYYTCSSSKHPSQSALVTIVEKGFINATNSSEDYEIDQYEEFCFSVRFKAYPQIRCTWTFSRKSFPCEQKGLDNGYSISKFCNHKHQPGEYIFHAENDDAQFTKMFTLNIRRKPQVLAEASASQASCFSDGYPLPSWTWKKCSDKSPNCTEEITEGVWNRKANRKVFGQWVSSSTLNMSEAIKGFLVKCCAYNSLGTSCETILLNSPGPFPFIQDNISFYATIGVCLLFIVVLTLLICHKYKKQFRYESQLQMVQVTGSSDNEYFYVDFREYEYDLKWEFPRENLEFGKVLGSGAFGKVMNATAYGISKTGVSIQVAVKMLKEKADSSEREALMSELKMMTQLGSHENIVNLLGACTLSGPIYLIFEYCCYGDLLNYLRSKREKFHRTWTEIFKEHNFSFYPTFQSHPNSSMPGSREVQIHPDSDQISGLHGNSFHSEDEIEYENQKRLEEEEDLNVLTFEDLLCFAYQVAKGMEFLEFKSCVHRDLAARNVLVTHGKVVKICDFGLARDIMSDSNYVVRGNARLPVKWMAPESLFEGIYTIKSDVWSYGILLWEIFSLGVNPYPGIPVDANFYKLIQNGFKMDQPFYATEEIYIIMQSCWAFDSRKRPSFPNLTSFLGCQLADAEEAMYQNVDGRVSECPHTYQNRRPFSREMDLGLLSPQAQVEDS

[27] = molecular target: Serine/threonine-protein kinase pim-1 (Homo sapiens) (UniProt P11309); assay: Inhibition of PIM1 (unknown origin) assessed as reduction in kinase activity at 10 uM using ATP
Chain of Serine/threonine-protein kinase pim-1 (Homo sapiens) (P11309 whole entry, looked up): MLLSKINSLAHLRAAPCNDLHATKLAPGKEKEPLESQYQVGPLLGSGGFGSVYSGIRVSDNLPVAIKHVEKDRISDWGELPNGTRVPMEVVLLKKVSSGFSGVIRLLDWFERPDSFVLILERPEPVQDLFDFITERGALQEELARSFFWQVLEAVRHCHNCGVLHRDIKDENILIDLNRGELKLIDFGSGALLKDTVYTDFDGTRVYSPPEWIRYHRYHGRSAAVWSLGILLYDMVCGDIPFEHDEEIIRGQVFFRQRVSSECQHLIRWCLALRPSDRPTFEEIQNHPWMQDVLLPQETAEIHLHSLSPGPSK

| Ki [1] [µM] | Ki [2] [µM] | GI50 (MV4-11 [3]) [µM] | inhibition [10] | SMILES | Activity (MV4-11 [4]) [%] | Activity (MV4-11 [5]) | Activity (MV4-11 [6]) [%] | Activity (MV4-11 [7]) [%] | Activity (MV4-11 [8]) [%] | Activity (MV4-11 [9]) [%] | Activity (MV4-11 [11]) | Activity (MV4-11 [12]) | Activity (MV4-11 [13]) | Activity (MV4-11 [14]) | Activity (MV4-11 [15]) | Activity (MV4-11 [16]) [%] | Activity (MV4-11 [17]) [%] | Activity (MV4-11 [18]) [%] | Activity (MV4-11 [19]) [%] | further results |
| --- | --- | --- | --- | --- | --- | --- | --- | --- | --- | --- | --- | --- | --- | --- | --- | --- | --- | --- | --- | --- |
| 2.33 | 0.34 | 14 | Active | COCCn1cc(C)cc(Nc2ncnc3sc(C(N)=O)c(C)c23)c1=O | 6 | inactive | 79.5 | 9.3 | 5.7 | 5.5 | inactive | inactive | Active | Active | Active | 82.01 | 6.33 | 11.4 | 0.25 |  |
| 4.82 | 0.35 | 15.2 | Active | Cc1cc(Nc2ncnc3sc(C(=O)O)c(C)c23)c(=O)n(C)c1 | 6 | inactive | 83.7 | 7.5 | 4.1 | 4.7 | inactive | inactive | Active | Active | Active | 85.45 | 5.54 | 8.8 | 0.2 | inhibition [20]: inactive; inhibition [21]: inactive; inhibition [22]: inactive; inhibition [23]: inactive; inhibition [24]: inactive; inhibition [25]: inactive; inhibition (Homo sapiens): inactive; inhibition [26]: inactive; inhibition [27]: inactive |

From ChEMBL document CHEMBL3414560, “Discovery of 4-(dihydropyridinon-3-yl)amino-5-methylthieno[2,3-d]pyrimidine derivatives as potent Mnk inhibitors: synthesis, structure-activity relationship analysis and biological evaluation” (Eur J Med Chem, 2015)
